Reference: ChEMBL document CHEMBL3861996, “Arylsulfonamide derivatives of (aryloxy)ethyl pyrrolidines and piperidines as α1-adrenergic receptor antagonist with uro-selective activity” (Bioorg Med Chem, 2016)

Experiments:
[1] = biological target: T1, Alpha-1A adrenergic receptor (Homo sapiens, UniProt P35348); assay: Intrinsic activity at alpha1A adrenergic receptor (unknown origin) assessed as inhibition of agonist induced effect preincubated for 30 mins followed by agonist addition measured after 5 hrs in presence of CCF4-AM by cell based beta lactamase reporter gene assay
T1 sequence (P35348 whole entry): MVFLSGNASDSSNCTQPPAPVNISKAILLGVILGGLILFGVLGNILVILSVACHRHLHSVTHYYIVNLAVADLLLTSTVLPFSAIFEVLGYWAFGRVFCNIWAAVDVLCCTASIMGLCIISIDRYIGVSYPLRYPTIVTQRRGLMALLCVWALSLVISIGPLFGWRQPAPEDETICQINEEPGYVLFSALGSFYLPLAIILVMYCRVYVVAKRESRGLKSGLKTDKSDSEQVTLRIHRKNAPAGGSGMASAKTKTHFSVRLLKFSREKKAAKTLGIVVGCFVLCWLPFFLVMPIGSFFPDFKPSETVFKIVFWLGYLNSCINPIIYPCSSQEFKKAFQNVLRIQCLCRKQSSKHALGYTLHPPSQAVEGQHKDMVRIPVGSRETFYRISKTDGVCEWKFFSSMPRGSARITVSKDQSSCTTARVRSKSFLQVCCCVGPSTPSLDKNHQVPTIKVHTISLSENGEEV
In short: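 Antagonist mode: 8 compound concentrations (10^-4–10^-11 M), then after 30 min standard agonist at EC80. Incubated 5 h at 37 °C/5% CO2, then loaded with CCF4-AM FRET substrate for 2 h at room temperature. Fluorescence read-out. Mean EC50 from three experiments.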

[2] = biological target: T2, Alpha-1B adrenergic receptor (Homo sapiens, UniProt P35368); assay: Intrinsic activity at human alpha1B adrenergic receptor expressed in CHOK1 cells co-expressing aequorin assessed as inhibition of agonist induced calcium mobilization preincubated for 15 mins followed by agonist addition measured for 20 secs in presence of coelenterazine H by luminescence assay; format: cell-based, CHO-K1
T2 sequence (P35368 whole entry): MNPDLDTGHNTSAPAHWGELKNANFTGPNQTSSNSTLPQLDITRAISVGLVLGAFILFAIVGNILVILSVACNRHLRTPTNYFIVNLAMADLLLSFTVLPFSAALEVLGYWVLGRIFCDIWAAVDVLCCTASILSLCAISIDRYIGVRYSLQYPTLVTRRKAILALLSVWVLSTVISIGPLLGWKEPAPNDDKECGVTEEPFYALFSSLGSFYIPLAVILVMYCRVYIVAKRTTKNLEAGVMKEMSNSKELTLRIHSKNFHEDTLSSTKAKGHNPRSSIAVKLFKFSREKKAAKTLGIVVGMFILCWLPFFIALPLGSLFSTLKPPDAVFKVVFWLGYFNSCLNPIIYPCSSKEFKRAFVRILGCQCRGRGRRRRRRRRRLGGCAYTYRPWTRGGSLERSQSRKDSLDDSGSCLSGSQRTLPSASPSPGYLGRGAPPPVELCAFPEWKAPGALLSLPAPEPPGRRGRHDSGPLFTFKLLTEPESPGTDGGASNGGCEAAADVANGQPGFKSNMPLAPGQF
In short: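 Frozen ready-to-use cells stably expressing α1B receptor and aequorin, resuspended in assay buffer with 5 µM coelenterazine h and rotated overnight at rt in the dark. Diluted to 5000 cells/20 µL. Agonist mode: cells injected onto ligands, light recorded 20 s. Antagonist mode: 15 min with compound at room temperature, then agonist at 3× EC80 final, light recorded 20 s. Mean EC50 from three experiments.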

Compound | EC50 [1] | EC50 [2]
COc1ccccc1OCCN1CCC(CNS(=O)(=O)c2cc(Cl)ccc2F)CC1 | 148 nM | 12.7 nM
COc1ccc(S(=O)(=O)NCC2CCN(CCOc3ccccc3OC)CC2)cc1OC | 161 nM | 599 nM
CC(C)Oc1ccccc1OCCN1CCC(CNS(=O)(=O)c2cccc(Cl)c2F)CC1 | 11.1 nM | 42.1 nM
COc1ccc(S(=O)(=O)NC2CCN(CCOc3ccccc3OC)CC2)cc1OC | 192 nM | 461 nM
CC(C)Oc1ccccc1OCCN1CCC(CNS(=O)(=O)c2cccc3cccnc23)CC1 | 34.1 nM | 105 nM
COc1ccccc1OCCN1CCC(CNS(=O)(=O)c2cccc(Cl)c2F)CC1 | 84.2 nM | 14.1 nM
COc1ccccc1OCCN1CCC(CNS(=O)(=O)c2cncc3ccccc23)CC1 | 140 nM | 515 nM
COc1ccccc1OCCN1CCC(NS(=O)(=O)c2cncc3ccccc23)CC1 | 99.7 nM | 608 nM
COc1ccccc1OCCN1CCC(CNS(=O)(=O)c2cccc(Cl)c2)CC1 | 121 nM | 15.5 nM
